According to ChEMBL document CHEMBL1208663, “Synthesis of 2-substituted-N-[4-(1-methyl-4,5-diphenyl-1H-imidazole-2-yl)phenyl]acetamide derivatives and evaluation of their anticancer activity” (Eur J Med Chem, 2010):
Values after ≈ are worked out from the molar mass of the structure shown. Active and inactive are the calls of the source. No cut-off for these calls is given here.

What was measured:
MCF7 [1] = assay: Cytotoxicity against human MCF7 cells at 32 ug/ml after 24 hrs by MTT assay; type: functional
Summary of the method: (§1)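 MCF-7 cells grown in DMEM with 1 mM pyruvate, 10 µg/mL insulin, 10% FBS and penicillin/streptomycin at 37 °C, 5% CO2. Exposed 24 h to 0.64–80 µg/mL (DMSO stocks diluted in medium). MTT added, A540 measured. Percent viability relative to untreated cells; IC50 derived. Three experiments with four wells per concentration.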

HT-29 [2] = assay: Cytotoxicity against human HT-29 cells at 6.4 ug/ml after 24 hrs by MTT assay; type: functional
Summary of the method: (§2)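 HT-29 cells grown in McCoy's 5A with 10% FBS and penicillin/streptomycin at 37 °C, 5% CO2. Treated 24 h with 0.64, 1.6, 6.4, 16, 32 or 80 µg/mL (DMSO stock diluted in medium). MTT added, absorbance read at 540 nm. Viability taken relative to untreated control (100%); IC50 calculated. Four wells per concentration, three repeat experiments.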

HT-29 [3] = assay: Cytotoxicity against human HT-29 cells at 16 ug/ml after 24 hrs by MTT assay; type: functional; summary of the method: as §2
MCF7 [4] = assay: Cytotoxicity against human MCF7 cells at 16 ug/ml after 24 hrs by MTT assay; type: functional; summary of the method: as §1
HT-29 [5] = assay: Cytotoxicity against human HT-29 cells at 32 ug/ml after 24 hrs by MTT assay; type: functional; summary of the method: as §2
HT-29 [6] = assay: Cytotoxicity against human HT-29 cells at 0.64 ug/ml after 24 hrs by MTT assay; type: functional; summary of the method: as §2
HT-29 [7] = assay: Cytotoxicity against human HT-29 cells after 24 hrs by MTT assay; type: functional, cell-based; conditions: HT-29, 24 h; summary of the method: as §2
MCF7 [8] = assay: Cytotoxicity against human MCF7 cells after 24 hrs by MTT assay; type: functional, cell-based; conditions: MCF7, 24 h; summary of the method: as §1
MCF7 [9] = assay: Cytotoxicity against human MCF7 cells at 6.4 ug/ml after 24 hrs by MTT assay; type: functional; summary of the method: as §1
MCF7 [10] = assay: Cytotoxicity against human MCF7 cells at 80 ug/ml after 24 hrs by MTT assay; type: functional; summary of the method: as §1
HT-29 [11] = assay: Cytotoxicity against human HT-29 cells at 1.6 ug/ml after 24 hrs by MTT assay; type: functional; summary of the method: as §2
HT-29 [12] = assay: Cytotoxicity against human HT-29 cells at 80 ug/ml after 24 hrs by MTT assay; type: functional; summary of the method: as §2
MCF7 [13] = assay: Cytotoxicity against human MCF7 cells at 0.64 ug/ml after 24 hrs by MTT assay; type: functional; summary of the method: as §1
MCF7 [14] = assay: Cytotoxicity against human MCF7 cells at 1.6 ug/ml after 24 hrs by MTT assay; type: functional; summary of the method: as §1
MCF7 [15] = assay: Inhibition of DNA synthesis in human MCF7 cells after 48 hrs by BrdU incorporation assay; type: functional, cell-based
Summary of the method: (§3)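 MCF-7 cells (DMEM, pyruvate, insulin, 10% FBS) seeded at 1 × 10^3 cells/mL. Treated at three concentrations for 24 h or 48 h at 37 °C against DMSO control. Labelled with BrdU for 2 h, fixed, then anti-BrdU-POD for 90 min. Colorimetric substrate read at 492 nm after blank subtraction. Triplicate wells, repeated three times.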

HT-29 [16] = assay: Induction of apoptosis in human HT-29 cells assessed as DNA fragmentation after 24 hrs by gel electrophoresis
HT-29 [17] = assay: Inhibition of DNA synthesis in human HT-29 cells by BrdU incorporation assay; type: functional, cell-based; conditions: TDE = time-dependent effect
Summary of the method: (§4)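 HT-29 cells (McCoy's 5A, 10% FBS) seeded at 1 × 10^3 cells/mL. Exposed to three concentrations for 24 h and 48 h at 37 °C, with DMSO solvent control. BrdU label for 2 h, then fixation and anti-BrdU-POD for 90 min. Substrate colour read at 492 nm with blank subtracted. Triplicate wells, three experiments.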

MCF7 [18] = assay: Inhibition of DNA synthesis in human MCF7 cells by BrdU incorporation assay; type: functional, cell-based; conditions: TDE = time-dependent effect; summary of the method: as §3
HT-29 [19] = assay: Inhibition of DNA synthesis in human HT-29 cells after 48 hrs by BrdU incorporation assay; type: functional, cell-based; summary of the method: as §4

Row | SMILES | Activity (MCF7 [1]) [%] | Activity (HT-29 [2]) [%] | Activity (HT-29 [3]) [%] | Activity (MCF7 [4]) [%] | Activity (HT-29 [5]) [%] | Activity (HT-29 [6]) [%] | IC50 (HT-29 [7]) [µg/mL] | IC50 (MCF7 [8]) [µg/mL] | Activity (MCF7 [9]) [%] | Activity (MCF7 [10]) [%] | Activity (HT-29 [11]) [%] | Activity (HT-29 [12]) [%] | Activity (MCF7 [13]) [%] | Activity (MCF7 [14]) [%] | inhibition (MCF7 [15]) | Activity (HT-29 [16]) | inhibition (HT-29 [17]) | inhibition (MCF7 [18]) | inhibition (HT-29 [19])
1 | Cn1c(-c2ccc(NC(=O)CN3CCN(c4ccccc4)CC3)cc2)nc(-c2ccccc2)c1-c1ccccc1 | 63.6 | 46.5 | 55.4 | 59.6 | 60.5 | 17.3 | 8.6 (≈ 16.3 µM) | 10.7 (≈ 20.3 µM) | 37.7 | 72.5 | 26 | 63.7 | 12.1 | 21.3 |  |  |  |  | 
2 | Cn1cnnc1SCC(=O)Nc1ccc(-c2nc(-c3ccccc3)c(-c3ccccc3)n2C)cc1 | 89.2 | 43.1 | 59.1 | 61.2 | 86.1 | 32 | 10.7 (≈ 22.3 µM) | 3.2 (≈ 6.66 µM) | 59.2 | 89.3 | 40.8 | 88 | 33.1 | 42.8 | Dose-dependent effect | Active | tde | tde | Dose-dependent effect
3 | Cn1c(-c2ccc(NC(=O)CN3CCN(Cc4ccccc4)CC3)cc2)nc(-c2ccccc2)c1-c1ccccc1 | 33.6 | 26.8 | 37 | 28.3 | 40 | 15.5 | 65.5 (≈ 121 µM) | > 80 | 23.8 | 49.5 | 26 | 54.5 | 7.2 | 13.3 |  |  |  |  | 
4 | Cn1ccnc1SCC(=O)Nc1ccc(-c2nc(-c3ccccc3)c(-c3ccccc3)n2C)cc1 | 43.4 | 30.7 | 36.5 | 32.4 | 41.1 | 13.6 | 47.5 (≈ 99 µM) | 46.5 (≈ 97 µM) | 27.2 | 64 | 23.8 | 69.4 | 10.3 | 17.5 |  |  |  |  | 
5 | CCN1CCN(CC(=O)Nc2ccc(-c3nc(-c4ccccc4)c(-c4ccccc4)n3C)cc2)CC1 | 38.6 | 17.2 | 28.4 | 32.8 | 38.8 | 7.4 | 75 (≈ 156 µM) | > 80 | 16.4 | 46.3 | 13.9 | 51.2 | 4.7 | 14.6 |  |  |  |  | 
6 | CN1CCN(CC(=O)Nc2ccc(-c3nc(-c4ccccc4)c(-c4ccccc4)n3C)cc2)CC1 | 46.2 | 28.8 | 33.7 | 30.1 | 49.1 | 18.8 | 35.5 (≈ 76.2 µM) | 76.5 (≈ 164 µM) | 28.6 | 50.3 | 27.4 | 53.1 | 1.1 | 2.9 |  |  |  |  | 
7 | Cn1c(-c2ccc(NC(=O)CCl)cc2)nc(-c2ccccc2)c1-c1ccccc1 | 42.8 | 15.1 | 23.7 | 15.2 | 53.2 | 7.2 | 28.7 (≈ 71.4 µM) | 42.6 (≈ 106 µM) | 14.2 | 70 | 14.4 | 76.1 | 3.4 | 4.3 |  |  |  |  | 
8 | CN(C)CCN1CCN(CC(=O)Nc2ccc(-c3nc(-c4ccccc4)c(-c4ccccc4)n3C)cc2)CC1 | 25.8 | 12.2 | 28.2 | 19.4 | 29.8 | 3.1 | > 80 | > 80 | 11.1 | 34.7 | 8 | 45.4 | 1.2 | 1.9 |  |  |  |  | 
9 | Cn1c(-c2ccc(NC(=O)CSc3nc4ccccc4s3)cc2)nc(-c2ccccc2)c1-c1ccccc1 | 59 | 36.8 | 47.2 | 50.3 | 66 | 9.8 | 18 (≈ 33.8 µM) | 15.8 (≈ 29.7 µM) | 27 | 76.6 | 15.3 | 82.7 | 0.9 | 2.1 |  |  |  |  | 
10 | Cn1c(-c2ccc(NC(=O)CSC3=NCCS3)cc2)nc(-c2ccccc2)c1-c1ccccc1 | 52.5 | 31 | 43.3 | 41.8 | 59.4 | 16.8 | 21 (≈ 43.3 µM) | 26.7 (≈ 55.1 µM) | 18.6 | 70 | 30.4 | 75.2 | 10.3 | 16.2 |  |  |  |  | 
11 | Cn1c(-c2ccc(NC(=O)CN3CCN(Cc4ccc(Cl)cc4)CC3)cc2)nc(-c2ccccc2)c1-c1ccccc1 | 52.8 | 41.5 | 52.9 | 46.2 | 55.6 | 11.3 | 12 (≈ 20.8 µM) | 21 (≈ 36.4 µM) | 33.4 | 52.9 | 16.4 | 60.7 | 4.8 | 11.8 |  |  |  |  | 
